Experimental findings from publication PMC3944097 (ACS chemical biology, 2013) are described below.

Series [1] can be described thus: LC/MS identification of parent probe, Met1 and Met2 in tumor, plasma and liver. Particulars: 60 min after probe injection; for species detected in liver: liver homogenate; for species detected in liver / parent probe in plasma: LC/MS; for species detected in SCC-7 tumor: tumor homogenate, high sensitivity LC/MS. It counts as in vivo, mice. In short, it runs like this: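 Female athymic nude mice bore subcutaneous SCC-7 tumours (~300 mm3) and received probe intravenously via the tail vein. At 60 min, plasma, tumour and liver were collected. Tissues were weighed, stored in liquid nitrogen and homogenised in H2O/acetonitrile 50/50 containing 10% HCOOH. After pellet removal, extracts were lyophilised and redissolved in the same solvent. High-sensitivity LC–MS then screened for parent probe, Met1 and Met2.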

In another series the target is MMP-13 (Homo sapiens, UniProt P45452). Put plainly: LC/MS analysis of probe fragmentation on incubation with MMP-13. It counts as biochemical. Particulars: for metabolites found after incubation with MMP-13: 2 h incubation with MMP-13, LC/MS. In short, it runs like this:
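Test compound (1 μM) incubated with MMP-13 catalytic domain (40 nM) at 37 °C in 50 mM Tris, 10 mM CaCl2, 150 mM NaCl, 0.05% Brij35, pH 7.8. Aliquots were taken every 10 min to 60 min, then every 20 min to 120 min. Each was quenched with an equal volume of acetonitrile containing 10% HCOOH. Fragments were identified by UPLC–Q-Tof LC–MS.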

Series [2] is classed as in vivo, mice. Particulars: for half-life: mouse, iv. In outline:
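Female athymic nude mice bore SCC-7 tumours, grown from 1 × 10^6 cells injected subcutaneously into the right front flank and used at ~300 mm3. Probe was given intravenously via the tail vein. Blood was sampled at 1, 5, 15, 30, 45 and 60 min. Intact probe and the Met1/Met2 fragments were measured by HPLC–QTRAP LC–MS using a single MRM transition, with triplicate injections.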

The subject of the next series is different MMPs. The series can be described thus: Specificity and selectivity of probes to MMP enzymes. Particulars: fluorescence activation by MMP enzymes (Figure 2a). Format: biochemical.
The test system of series [3] is catalytic domain of MMP-13. The series can be described thus: reaction buffer. The conditions noted are these: 37 °C, up to 120 min.

A word on the half-life: it is the time in which the quantity being followed falls by half. A low value points to fast loss. `CCN(CC)c1ccc2nc3ccc(N=Nc4ccc(N(C)CCCC(=O)NCCCC[C@@H](NC(=O)CNC(=O)[C@H](CCCNC(=N)N)NC(=O)[C@@H](NC(=O)CNC(=O)[C@H](CC(C)C)NC(=O)[C@@H]5CCCN5C(=O)CNC(=O)CCCCC[N+]5=C(C=CC=CC=C6N(CC)c7ccc8c(S(=O)(=O)[O-])cc(S(=O)(=O)O)cc8c7C6(C)C)C(C)(C)c6c5ccc5c(S(=O)(=O)[O-])cc(S(=O)(=O)O)cc65)C(C)C)C(=O)NCC(=O)NCC(=O)NCCOCCOCCOCCOCCOCCOCCOCCOCCOCCOCCOCCO)cc4)cc3[n+](-c3ccccc3)c2c1` [D-MMP-P12]: in series [1], the “species detected in liver” value was “only Met2 fragment could be detected”; the “parent probe in plasma” value was “still detectable after 1 h”; the “species detected in SCC-7 tumor” value is “parent D-MMP-P12 probe, Met1 and Met2 were all detectable”. Also, the “metabolites found after incubation with MMP-13” value at MMP-13 is “only the MMP specific metabolite Met1 but not Met2 was found”. Further, in series [2] (mice, i.v., blood samples at 1, 5, 15, 30, 45 and 60 min p.i., LC/MS), the “Met1/Met2 ratio in blood” value is “much higher than that of L-MMP-P12 at all the time points examined”. The same molecule gave a half-life in series [2] (blood) of 29.8 ± 0.45 min. In the series with different MMPs, the “enzyme specificity and selectivity over different MMPs” value was “very similar enzyme specificity and selectivity with L-MMP-P12”.
`CCN(CC)c1ccc2nc3ccc(N=Nc4ccc(N(C)CCCC(=O)NCCCC[C@H](NC(=O)CNC(=O)[C@H](CCCNC(=N)N)NC(=O)[C@@H](NC(=O)CNC(=O)[C@H](CC(C)C)NC(=O)[C@@H]5CCCN5C(=O)CNC(=O)CCCCC[N+]5=C(C=CC=CC=C6N(CC)c7ccc8c(S(=O)(=O)[O-])cc(S(=O)(=O)O)cc8c7C6(C)C)C(C)(C)c6c5ccc5c(S(=O)(=O)[O-])cc(S(=O)(=O)O)cc65)C(C)C)C(=O)NCC(=O)NCC(=O)NCCOCCOCCOCCOCCOCCOCCOCCOCCOCCOCCOCCO)cc4)cc3[n+](-c3ccccc3)c2c1` [L-MMP-P12]: in series [1], the “species detected in liver” value was “only Met2 fragment could be detected”, the “parent probe in plasma” value is “very little L-MMP-P12 was found” and the “species detected in SCC-7 tumor” value is given as “only Met2 was detected while no parent probe or Met1 was found”. In addition, the “metabolites found after incubation with MMP-13” value at MMP-13 is “two major fragments”. Besides, in series [2] (mice, i.v., blood, LC/MS), the “intact probe in blood samples at 45 min after injection” value is “almost no intact L-MMP-P12 can be detected”. The same molecule registered a half-life in series [2] (blood) of 7.81 ± 0.25 min.
For Cy5.5-GPLGVR [Met2], the “further cleavage of metabolite by MMP-13” value at MMP-13 (incubation with MMP-13, LC/MS, late time points) is “can be further cut by MMP-13 to form Met1”.
For GPLGVRGKGG, the cleaved bond result in series [3] is “Gly4-Val5, major”.
